Calls of active or inactive are those of the source. The calls are words filed in the database; no cut-off is given here.
What was measured:
Cavia porcellus [1] = species on record: Cavia porcellus; assay: Parasympatholytic activity was assessed from the ability to inhibit electrically stimulated contraction of isolated guinea pig ileum at 4 mg/L of base; type: functional
Summary of the method: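 Electrically stimulated isolated guinea pig ileum, in which tension arises from stimulated acetylcholine release from postganglionic parasympathetic nerve terminals. After about 60 min equilibration, contractile tension was measured just before and during the steady-state response to test drug at 4 mg/L, calculated as free base.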

Canis familiaris [2] = assay: Evaluated for ouabain-induced arrhythmia in anesthetized adult male mongrel dogs. Administered intravenously.; type: functional, Canis lupus familiaris
Summary of the method: (§1)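 Adult male mongrel dogs (10–17 kg) anesthetized with pentobarbital (30 mg/kg iv) and intubated with spontaneous respiration. ECG lead II recorded. Ouabain given iv as boluses: 40 μg/kg, then 20 μg/kg at 30 min, then 10 μg/kg every 15 min until a stable ventricular arrhythmia (>95% ectopic ventricular complexes). Test drug given iv, doses calculated as free base.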

Cavia porcellus [3] = species on record: Cavia porcellus; assay: Anticholinergic activity is assessed in guinea pig ileum at 30 uM; settings: read-out: pA2 (converted)
Cavia porcellus [4] = species on record: Cavia porcellus; assay: Anticholinergic activity is assessed in guinea pig ileum at 50 uM; type: functional; settings: read-out: pA2 (converted)
Summary of the method: (§2)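 Isolated guinea pig ileum contracted with methacholine. Tissue washed between increasing methacholine concentrations. A single antagonist dose was given 15 min before each methacholine concentration. Methacholine EC50 (50% of maximal response) was found per muscle with and without antagonist. pA2 = −log KB, where KB = [antagonist]/((EC50 with/EC50 without) − 1). Doses calculated as free base.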

Cavia porcellus [5] = species on record: Cavia porcellus; assay: Anticholinergic activity is assessed in guinea pig ileum at 30 uM; type: functional, organism-based; settings: read-out: pA2 (converted); summary of the method: as §2
Canis familiaris [6] = assay: Compound was evaluated for ouabain-induced arrhythmia in anesthetized adult male mongrel dogs. Both ouabain and compound are administered intravenously; NA = inactive up to 30 mg/kg; type: functional, organism-based; parameters: dose 30 mg/kg; settings: Canis lupus familiaris; summary of the method: as §1
Cavia porcellus [7] = species on record: Cavia porcellus; assay: Anticholinergic activity is assessed in guinea pig ileum at 10 uM; type: functional; settings: read-out: pA2 (converted); summary of the method: as §2
Canis familiaris [8] = assay: Compound was evaluated for ouabain-induced arrhythmia in anesthetized adult male mongrel dogs. Both ouabain and compound are administered intravenously; NA means not effective; type: functional, organism-based; settings: Canis lupus familiaris; summary of the method: as §1

SMILES	Inhibition (Cavia porcellus [1])	Dose (Canis familiaris [2])	other results
Cl.Cl.O=C(Nc1cc(CN2CCCC2)c(O)c(CN2CCCC2)c1)c1cccc(Cl)c1	37%	3.8 mg/kg	–
Cl.Cl.O=C(NCc1cc(CN2CCCC2)c(O)c(CN2CCCC2)c1)c1cccc(C(F)(F)F)c1	72%	5.5 mg/kg	–
CC(C)N(CCC(C(N)=O)(c1ccccc1)c1ccccn1)C(C)C (stereo not given) [DISOPYRAMIDE]	81%	4.4 mg/kg	Kb (Cavia porcellus [3]): 0.363 µM
COc1ccccc1C(=O)Nc1cc(CN2CCCC2)c(O)c(CN2CCCC2)c1.Cl.Cl	31%	3 mg/kg	–
Cl.Cl.O=C(NCc1cc(CN2CCCC2)c(O)c(CN2CCCC2)c1)c1ccc(Cl)cc1	56%	3.7 mg/kg	–
O=C(Nc1cc(CN2CCCC2)c(O)c(CN2CCCC2)c1)c1ccccc1Cl	0%	5 mg/kg	Kb (Cavia porcellus [4]): 7.59 µM
Cc1ccccc1C(=O)Nc1cc(CN2CCCC2)c(O)c(CN2CCCC2)c1.Cl.Cl	9%	2.7 mg/kg	Kb (Cavia porcellus [5]): 19.5 µM
Cl.Cl.O=C(Nc1cc(CN2CCCC2)c(O)c(CN2CCCC2)c1)c1ccccc1C(F)(F)F	0%	6.5 mg/kg	Kb (Cavia porcellus [4]): 17.4 µM
Oc1c(CN2CCCC2)cc(Nc2ncnc3ccccc23)cc1CN1CCCC1 [CHANGROLIN]	43%	5.5 mg/kg	–
Cl.Cl.O=C(NCc1cc(CN2CCCC2)c(O)c(CN2CCCC2)c1)c1cccc(Cl)c1	78%	9 mg/kg	–
COc1cc(C(=O)Nc2cc(CN3CCCC3)c(O)c(CN3CCCC3)c2)cc(OC)c1OC.Cl.Cl	6%	–	DOSE (Canis familiaris [6]): inactive
C=C[C@H]1CN2CC[C@H]1C[C@@H]2[C@@H](O)c1ccnc2ccc(OC)cc12 [QUINIDINE]	62%	10.5 mg/kg	Kb (Cavia porcellus [7]): 1 µM
Cl.Cl.O=C(NCc1cc(CN2CCCC2)c(O)c(CN2CCCC2)c1)c1ccccc1C(F)(F)F	8%	1.9 mg/kg	–
Cl.O=C(Nc1cc(CN2CCCC2)c(O)c(CN2CCCC2)c1)c1cccc(C(F)(F)F)c1	62%	2.3 mg/kg	–
CCN(CC)CCNC(=O)c1ccc(N)cc1 [PROCAINAMIDE]	0%	29 mg/kg	–
Cl.Cl.O=C(NCc1cc(CN2CCCC2)c(O)c(CN2CCCC2)c1)c1ccc(C(F)(F)F)cc1	50%	4.5 mg/kg	–
Cc1cccc(C)c1C(=O)Nc1cc(CN2CCCC2)c(O)c(CN2CCCC2)c1.Cl.Cl	15%	3.2 mg/kg	Kb (Cavia porcellus [4]): 5.5 µM

SMILES	Inhibition (Cavia porcellus [1])	Dose (Canis familiaris [2])	other results
O=C(NCc1cc(CN2CCCC2)c(O)c(CN2CCCC2)c1)c1ccccc1	34%	3 mg/kg	–
O=C(Nc1cc(CN2CCCC2)c(O)c(CN2CCCC2)c1)c1cccs1	44%	2 mg/kg	Kb (Cavia porcellus [5]): 15.8 µM
Nc1ccc(C(=O)Nc2cc(CN3CCCC3)c(O)c(CN3CCCC3)c2)cc1	0%	4.5 mg/kg	–
O=C(Nc1cc(CN2CCCC2)c(O)c(CN2CCCC2)c1)c1cc(Br)sc1Br	–	4.3 mg/kg	–
O=C(Nc1cc(CN2CCCC2)c(O)c(CN2CCCC2)c1)c1ccc(C(F)(F)F)cc1	42%	5.3 mg/kg	–
COc1ccc(C(=O)Nc2cc(CN3CCCC3)c(O)c(CN3CCCC3)c2)cc1	24%	7.3 mg/kg	–
Cl.Cl.O=C(Nc1cc(CN2CCCC2)c(O)c(CN2CCCC2)c1)c1c(Cl)cccc1Cl	14%	4.6 mg/kg	Kb (Cavia porcellus [4]): 4.68 µM
Cc1ccsc1C(=O)Nc1cc(CN2CCCC2)c(O)c(CN2CCCC2)c1	–	1.6 mg/kg	–
Cl.Cl.O=C(Nc1cc(CN2CCCC2)c(O)c(CN2CCCC2)c1)c1ccc(Cl)cc1Cl	11%	–	DOSE (Canis familiaris [8]): Not effective
O=C(Nc1cc(CN2CCCC2)c(O)c(CN2CCCC2)c1)c1ccc([N+](=O)[O-])cc1	24%	11 mg/kg	–
O=C(Nc1cc(CN2CCCC2)c(O)c(CN2CCCC2)c1)c1ccc(Cl)cc1	49%	1.5 mg/kg	–
O=C(Cc1cccs1)Nc1cc(CN2CCCC2)c(O)c(CN2CCCC2)c1	13%	–	DOSE (Canis familiaris [8]): Not effective
Cc1cccc(C(=O)Nc2cc(CN3CCCC3)c(O)c(CN3CCCC3)c2)c1.Cl.Cl	32%	5.2 mg/kg	–
Cl.Cl.O=C(NCc1cc(CN2CCCC2)c(O)c(CN2CCCC2)c1)c1ccccc1Cl	19%	2.5 mg/kg	Kb (Cavia porcellus [4]): 12 µM
Cc1ccc(C(=O)Nc2cc(CN3CCCC3)c(O)c(CN3CCCC3)c2)s1	–	4.3 mg/kg	–
Cc1ccc(C(=O)Nc2cc(CN3CCCC3)c(O)c(CN3CCCC3)c2)cc1	22%	3 mg/kg	–
O=C(Nc1cc(CN2CCCC2)c(O)c(CN2CCCC2)c1)c1ccccc1	30%	3.4 mg/kg	Kb (Cavia porcellus [3]): 10 µM

Reference: ChEMBL document CHEMBL1122619, “Synthesis and antiarrhythmic and parasympatholytic properties of substituted phenols. 2. Amides” (J Med Chem, 1984)
